From ChEMBL document CHEMBL3232989, “First identification of boronic species as novel potential inhibitors of the Staphylococcus aureus NorA efflux pump” (J Med Chem, 2014)
In brackets after ≈: the same amount, converted by molar mass.

Columns and labels:
[1] = Cytotoxicity against human KB cells assessed growth inhibition at 10 uM after 72 hrs by MTS assay; type: cell-based; conditions: read-out: GI
Method in brief: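 KB cells (from NCI) grown in DMEM with 10% FCS, penicillin-streptomycin, fungizone and glutamine, 37 °C, 5% CO2; compounds in DMSO added 24 h after plating (1% DMSO final, controls same). 72 h exposure, then MTS 3 h at 37 °C, absorbance at 490 nm; inhibition = (1 − OD490 treated/OD490 control)×100, triplicate experiments.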

Staphylococcus aureus [2] = test: Toxicity in fluoroquinolone-resistant Staphylococcus aureus 1199B expressing NorA at 100 ug/ml after 24 hrs by microdilution method; type: organism-based
Method in brief: (§1)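 Single-point screen at 100 μg/mL of compound alone in MH broth microdilution, 10^6 CFU/mL, 24 h at 37 °C. Growth is read at 620 nm and visually, giving percent growth inhibition. Compounds inhibiting more than 90% then go to MIC determination. Duplicates.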

Staphylococcus aureus [3] = test: Toxicity in Staphylococcus aureus ATCC 25923 at 100 ug/ml after 24 hrs by microdilution method; type: organism-based; method in brief: as §1
Staphylococcus aureus [4] = test: Toxicity in Staphylococcus aureus ATCC 25923 after 24 hrs by microdilution method; type: organism-based
Method in brief: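 Mueller–Hinton broth microdilution; inoculum from frozen culture grown 18 h at 37 °C, 10^6 CFU/mL per well. Compounds (10 mg/mL DMSO stock) in 2-fold serial dilutions, highest 128 mg/L, first screened at 100 μg/mL. MIC = complete growth inhibition after 24 h at 37 °C, read at 620 nm and visually; duplicate; ampicillin control.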

[5] = target: T1, Quinolone resistance protein NorA (Staphylococcus aureus) (UniProt P0A0J7); test: Inhibition of NorA in fluoroquinolone-resistant Staphylococcus aureus 1199B assessed as potentiation of 4 ug/ml of ciprofloxacin MIC at 100 ug/ml after 24 hrs by microdilution method
T1 sequence (whole entry): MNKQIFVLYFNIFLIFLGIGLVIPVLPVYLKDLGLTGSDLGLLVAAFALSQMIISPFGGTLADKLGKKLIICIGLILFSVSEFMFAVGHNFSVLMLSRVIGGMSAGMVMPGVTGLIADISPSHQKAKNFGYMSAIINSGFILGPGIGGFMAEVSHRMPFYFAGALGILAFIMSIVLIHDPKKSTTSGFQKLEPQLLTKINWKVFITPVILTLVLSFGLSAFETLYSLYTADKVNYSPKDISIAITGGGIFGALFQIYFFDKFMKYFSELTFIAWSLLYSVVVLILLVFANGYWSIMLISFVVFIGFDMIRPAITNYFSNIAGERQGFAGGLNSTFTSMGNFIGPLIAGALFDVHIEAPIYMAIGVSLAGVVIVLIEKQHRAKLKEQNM
Method in brief: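 Combination with ciprofloxacin 4 μg/mL (MIC/4) against SA-1199B in MH broth microdilution, 10^6 CFU/mL, 24 h at 37 °C, read at 620 nm and visually. Compounds are first screened at 100 μg/mL; actives are 2-fold serially diluted. MMC4 is the lowest inhibitor concentration giving antibacterial activity with subinhibitory ciprofloxacin. Duplicates.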

Staphylococcus aureus [6] = test: Toxicity in fluoroquinolone-resistant Staphylococcus aureus 1199B expressing NorA after 24 hrs by microdilution method; type: organism-based; conditions: in vitro
Method in brief: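 Broth microdilution in Mueller–Hinton broth, 10^6 CFU/mL per well from an 18 h 37 °C culture. Compounds come from 10 mg/mL DMSO stocks as 2-fold serial dilutions, top 128 mg/L. Plates run 24 h at 37 °C and are read at 620 nm and visually. MIC is the lowest concentration with complete growth inhibition. Duplicates; 2-fold variance accepted.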

Structure (SMILES) | inhibition at 72 h, 10 µM [1] [%] | growth inhibition (GI) (Staphylococcus aureus [2]) [%] | growth inhibition (GI) (Staphylococcus aureus [3]) [%] | MIC (Staphylococcus aureus [4]) | Activity [5] [µg/mL] | MIC (Staphylococcus aureus [6])
Cc1c(B(O)O)ccc2ccccc12 | 0 | < 90 | < 90 | >= 64 ug ml-1 | 8 | 
O=Cc1ccccc1Cl |  |  |  | >= 64 ug ml-1 | > 128 | > 128 µg/mL
O=C(O)c1ccccc1Br |  |  |  | >= 64 ug ml-1 | > 128 | > 128 µg/mL
O=Cc1ccccc1Br |  |  |  | >= 64 ug ml-1 | > 128 | > 128 µg/mL
CC(=O)OCc1ccc(B(OC(C)(C)C(C)(C)O)OC(C)(C)C(C)(C)O)cc1 | 6 | < 90 | < 90 | >= 64 ug ml-1 | 4 | 
O=Cc1cccnc1 [NICOTINALDEHYDE] |  |  |  | >= 64 ug ml-1 | > 128 | > 128 µg/mL
Oc1cccnc1 |  |  |  | >= 64 ug ml-1 | > 128 | > 128 µg/mL
OB(O)c1cnc2ccccc2c1 | 0 | < 90 | < 90 | >= 64 ug ml-1 | 4 | 
O=C(O)c1ccc(Cl)nc1 [6-CHLORONICOTINIC ACID] |  |  |  | >= 64 ug ml-1 | > 128 | > 128 µg/mL
OB(O)c1cc(Br)cnc1F |  |  | < 90 | >= 64 ug ml-1 | 128 | > 128 µg/mL
CCOc1ccc(B(O)O)cn1 | 0 | < 90 | < 90 | >= 64 ug ml-1 | 4 | 
OB(O)c1cccnc1F | 4 | < 90 | < 90 | >= 64 ug ml-1 | 8 | 
Oc1ccccc1 [PHENOL] |  |  |  | >= 64 ug ml-1 | > 128 | > 128 µg/mL
O=C(O)c1cnc2ccccc2c1 |  |  |  | >= 64 ug ml-1 | 32 | > 128 µg/mL
OB(O)c1ccsc1 | 0 | < 90 | < 90 | >= 64 ug ml-1 | 8 | 
Oc1ccccc1Cl [2-CHLOROPHENOL] |  |  |  | >= 64 ug ml-1 | 128 | > 128 µg/mL
OB(O)c1cc(Cl)cnc1Cl |  |  | < 90 | >= 64 ug ml-1 | 16 | > 128 µg/mL
O=C(O)c1ccccc1Cl |  |  |  | >= 64 ug ml-1 | 64 | 128 µg/mL (≈ 818 µM)
CC(C)(O)C(C)(C)OB(OC(C)(C)C(C)(C)O)c1cc(Cl)cnc1Cl |  |  | < 90 | >= 64 ug ml-1 | > 128 | 128 µg/mL (≈ 326 µM)
Cc1cccc(O)c1Cl |  |  |  | >= 64 ug ml-1 | 64 | > 128 µg/mL
O=Cc1cnc2ccccc2c1 |  |  |  | >= 64 ug ml-1 | > 128 | > 128 µg/mL

Structure (SMILES) | inhibition at 72 h, 10 µM [1] [%] | growth inhibition (GI) (Staphylococcus aureus [2]) [%] | growth inhibition (GI) (Staphylococcus aureus [3]) [%] | MIC (Staphylococcus aureus [4]) | Activity [5] [µg/mL] | MIC (Staphylococcus aureus [6])
OCc1ccc(OCc2ccccc2)nc1 |  |  |  |  | > 34 | >= 128 ug ml-1
OB(O)c1cncc(Oc2cccnc2)c1 |  |  |  | >= 64 ug ml-1 | 16 | > 128 µg/mL
O=Cc1ccc2ccccc2c1 [2-NAPHTHALDEHYDE] |  |  |  | >= 64 ug ml-1 | 64 | > 128 µg/mL
O=C(O)c1ccccc1 [BENZOIC ACID] |  |  |  | >= 64 ug ml-1 | > 128 | > 128 µg/mL
CC(C)(O)C(C)(C)OB(OC(C)(C)C(C)(C)O)c1cc(Br)cnc1F |  |  | < 90 | >= 64 ug ml-1 | 64 | 128 µg/mL (≈ 305 µM)
O=Cc1ccc(OCc2ccccc2)nc1 |  |  |  | >= 64 ug ml-1 | 32 | > 128 µg/mL
Cc1cc(C(=O)O)cnc1Cl |  |  |  | >= 64 ug ml-1 | > 128 | > 128 µg/mL
O=C(O)c1ccc(Br)nc1 |  |  |  | >= 64 ug ml-1 | > 128 | > 128 µg/mL
Oc1ccccc1Br |  |  |  | >= 64 ug ml-1 | 128 | > 128 µg/mL
Cc1cc(O)cnc1Cl |  |  |  | >= 64 ug ml-1 | > 128 | > 128 µg/mL
Oc1ccc2ccccc2c1 [BETANAPHTHOL] |  |  |  | >= 64 ug ml-1 | 64 | > 128 µg/mL
O=Cc1ccccc1 [BENZALDEHYDE] |  |  |  | >= 64 ug ml-1 | > 128 | > 128 µg/mL
O=C(O)c1cccnc1 [NIACIN] |  |  |  | >= 64 ug ml-1 | > 128 | > 128 µg/mL
Oc1ccc(Br)nc1 |  |  |  | >= 64 ug ml-1 | > 128 | > 128 µg/mL
Oc1ccc(Cl)nc1 |  |  |  | >= 64 ug ml-1 | > 128 | > 128 µg/mL
CC(C)(O)C(C)(C)OB(OC(C)(C)C(C)(C)O)c1cncc(Cl)c1 |  |  |  | >= 64 ug ml-1 | > 128 | 128 µg/mL (≈ 358 µM)
Cc1cccc(C(=O)O)c1Cl |  |  |  | >= 64 ug ml-1 | > 128 | > 128 µg/mL
Oc1cnc2ccccc2c1 |  |  |  | >= 64 ug ml-1 | > 128 | > 128 µg/mL
O=C(O)c1ccc2ccccc2c1 [BETA-NAPHTOIC ACID] |  |  |  | >= 64 ug ml-1 | > 128 | > 128 µg/mL
COc1ccc(B(O)O)cc1 |  |  |  |  | 64 | > 128 µg/mL
CC(C)(C)OC(=O)n1ncc2cc(B3OC(C)(C)C(C)(C)O3)ccc21 |  | < 90 | < 90 | >= 64 ug ml-1 | > 128 | 
